The values below come from ChEMBL document CHEMBL4334541, “Nicotinamide Phosphoribosyltransferase (NAMPT) Is a New Target of Antitumor Agent Chidamide” (ACS Med Chem Lett, 2020).

Active and inactive are the calls of the source. The rule behind the calls is not given here.

In assay [1] the target is T1, Nicotinamide phosphoribosyltransferase (Homo sapiens, UniProt P43490). Description: Inhibition of NAMPT in human HEL cells assessed as decrease in cellular NAD+ level after 24 hrs in presence of NA by MTT assay. It counts as cell-based. In a few lines: (§1)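 Rescue test in HCT116, K562, HL60 and HEL cells, with NA supplemented at 4 μM alongside compound treatment.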
Target sequence in this assay (P43490 whole entry, looked up): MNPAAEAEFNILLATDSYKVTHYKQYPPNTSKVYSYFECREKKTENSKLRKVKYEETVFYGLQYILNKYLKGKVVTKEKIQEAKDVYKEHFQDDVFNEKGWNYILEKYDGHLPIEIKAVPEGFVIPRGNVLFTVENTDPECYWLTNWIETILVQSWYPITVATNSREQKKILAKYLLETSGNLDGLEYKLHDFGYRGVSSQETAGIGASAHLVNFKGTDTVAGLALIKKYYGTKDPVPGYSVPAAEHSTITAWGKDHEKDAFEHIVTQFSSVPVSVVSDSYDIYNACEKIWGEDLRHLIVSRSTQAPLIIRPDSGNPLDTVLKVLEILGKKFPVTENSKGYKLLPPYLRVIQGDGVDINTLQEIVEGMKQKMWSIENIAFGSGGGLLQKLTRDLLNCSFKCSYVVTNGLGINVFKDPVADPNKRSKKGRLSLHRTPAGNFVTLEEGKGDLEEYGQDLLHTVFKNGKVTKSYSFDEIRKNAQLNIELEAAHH

Assay [2] has as its system K562. Description: Antiproliferative activity against human K562 cells NAMPT deficient assessed as reduction in cell viability after 72 hrs by CCK8 assay. It counts as functional, cell-based. To be noted: K562, 72 h. In short, it runs like this:
(§2)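 NAMPT-deficient cells were generated by siRNA knockdown of NAMPT before cytotoxicity testing.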

Assay [3] has as its target T1, Nicotinamide phosphoribosyltransferase. Description: Inhibition of NAMPT in human K562 cells assessed as decrease in cellular NAD+ level after 24 hrs in presence of NA by MTT assay. Type of assay: cell-based. In a few lines:
as §1
Target sequence in this assay (P43490 whole entry, looked up): as above

Assay [4] shares this target. Description: Inhibition of NAMPT in human HCT116 cells assessed as decrease in cellular NAD+ level after 24 hrs by MTT assay. Type of assay: cell-based. In a few lines:
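Relative cellular NAD+ level in HCT116 cells after 24 h exposure to a range of compound concentrations, compared qualitatively with an untreated control.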
Target sequence in this assay (P43490 whole entry, looked up): as above

For assay [5] the target is unchanged. Description: Inhibition of NAMPT in human HCT116 cells assessed as decrease in cellular NAD+ level after 24 hrs in presence of NA by MTT assay. Type of assay: cell-based. In short, it runs like this:
as §1
Target sequence in this assay (P43490 whole entry, looked up): as above

The target is the same in assay [6]. Description: Inhibition of human NAMPT using NAM and PRPP as substrates incubated for 90 mins in presence of NMNAT by fluorometric method.
Target sequence in this assay (P43490 whole entry): as the sequence (P43490 whole entry, looked up) above
Assay [7] concerns HL-60. Description: Antiproliferative activity against human HL60 cells assessed as reduction in cell viability after 72 hrs by CCK8 assay. The following applies: HL-60, 72 h. It counts as functional, cell-based.
Assay [8] has as its system HL-60. Description: Antiproliferative activity against human HL60 cells NAMPT deficient assessed as reduction in cell viability after 72 hrs by CCK8 assay. To be noted: HL-60, 72 h. Type of assay: functional, cell-based. In short, it runs like this:
as §2

Assay [9] concerns HEL. Description: Antiproliferative activity against human HEL cells assessed as reduction in cell viability after 72 hrs by CCK8 assay. It counts as functional, cell-based.
Assay [10] relates to HEL. Description: Antiproliferative activity against human HEL cells NAMPT deficient assessed as reduction in cell viability after 72 hrs by CCK8 assay. It counts as functional, cell-based. In a few lines:
as §2

In assay [11] the target is T1, Nicotinamide phosphoribosyltransferase. Description: Inhibition of NAMPT in human HL60 cells assessed as decrease in cellular NAD+ level after 24 hrs in presence of NA by MTT assay. It counts as cell-based. In short, it runs like this:
as §1
Target sequence in this assay (P43490 whole entry, looked up): as above

For assay [12] the target is unchanged. Description: Inhibition of NAMPT in human HEL cells assessed as decrease in cellular NAD+ level after 24 hrs in presence of NMN by MTT assay. Type of assay: cell-based. In a few lines:
(§3)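 Rescue test in HCT116, K562, HL60 and HEL cells, with NMN supplemented at 10 μM alongside compound treatment.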
Target sequence in this assay (P43490 whole entry, looked up): as above

Assay [13] relates to HCT-116. Description: Antiproliferative activity against human HCT116 cells NAMPT deficient assessed as reduction in cell viability after 72 hrs by CCK8 assay. Type of assay: functional, cell-based. To be noted: HCT-116, 72 h. In short, it runs like this: as §2
The test system of assay [14] is HCT-116. Description: Antiproliferative activity against human HCT116 cells assessed as reduction in cell viability after 72 hrs by CCK8 assay. It counts as functional, cell-based. The following applies: HCT-116, 72 h.
The target in assay [15] is T1, Nicotinamide phosphoribosyltransferase. Description: Inhibition of NAMPT in human HCT116 cells assessed as decrease in cellular NAD+ level after 24 hrs in presence of NMN by MTT assay. Type of assay: cell-based. In a few lines:
as §3

In assay [16] the test system is K562. Description: Antiproliferative activity against human K562 cells assessed as reduction in cell viability after 72 hrs by CCK8 assay. It counts as functional, cell-based. To be noted: K562, 72 h.
Assay [17] has as its target T1, Nicotinamide phosphoribosyltransferase. Description: Inhibition of NAMPT in human HL60 cells assessed as decrease in cellular NAD+ level after 24 hrs in presence of NMN by MTT assay. Type of assay: cell-based. In short, it runs like this: as §3
Assay [18] has the same target. Description: Inhibition of NAMPT in human K562 cells assessed as decrease in cellular NAD+ level after 24 hrs in presence of NMN by MTT assay. It counts as cell-based. In a few lines: as §3

As for `Nc1cc(F)ccc1NC(=O)c1ccc(CNC(=O)/C=C/c2cccnc2)cc1` [TUCIDINOSTAT], the inhibition result in assay [1], in assay [3], in assay [5], in [11], in assay [12] and in assay [15] was “inactive” in each case. Moreover, the inhibition entry in assay [17] and in assay [18] was “inactive” in each case. Moreover, the IC50 was found to be 2400 nM in the assay on K562 [2]; 2100 nM in assay [6]; 2.2 nM with HL-60 [7]; 3200 nM in the assay with HL-60 [8]; 13 nM in the assay on HEL [9]; 1800 nM with HEL [10]. Besides, the IC50 with HCT-116 [13] is > 20000 nM; in the assay on HCT-116 [14], 340 nM; in the assay on K562 [16], 320 nM. Moreover, in assay [4], the inhibition entry was “Active”.
